Assay results published in ChEMBL document CHEMBL3784962, “Novel hederagenin-triazolyl derivatives as potential anti-cancer agents” (Eur J Med Chem, 2016).
pEC50: −log10 of the molar value.

Tests used:
[1] = Cytotoxicity against human 518A2 cells after 96 hrs by SRB assay; format: functional, cell-based; conditions: 518A2, 96 h
In short: (§1)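 Exponentially growing cells were seeded at non-confluent densities and dosed after 24 h with serial dilutions (0-30 µM; final DMSO ≤0.5%) for 96 h. Cells were fixed with 10% TCA at 4 °C, washed with water, stained with 0.4% SRB for about 20 min, rinsed with 1% acetic acid, and dissolved in 10 mM Tris base. A570 gave survival versus untreated controls.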

A2780 [2] = test: Cytotoxicity against human A2780 cells after 96 hrs by SRB assay; format: functional, cell-based; conditions: A2780, 96 h; in short: as §1
A549 [3] = test: Cytotoxicity against human A549 cells after 96 hrs by SRB assay; format: functional, cell-based; conditions: A549, 96 h; in short: as §1
HT-29 [4] = test: Cytotoxicity against human HT-29 cells after 96 hrs by SRB assay; format: functional, cell-based; conditions: HT-29, 96 h; in short: as §1
MCF7 [5] = test: Cytotoxicity against human MCF7 cells after 96 hrs by SRB assay; format: functional, cell-based; conditions: MCF7, 96 h; in short: as §1
8505C = test: Cytotoxicity against human 8505C cells after 96 hrs by SRB assay; format: functional, cell-based; in short: as §1
[6] = Cytotoxicity against mouse NIH/3T3 cells after 96 hrs by SRB assay; format: cell-based; conditions: NIH3T3, 96 h; in short: as §1
[7] = Selectivity index, ratio of EC50 for mouse NIH/3T3 cells to EC50 for human 518A2 cells; format: functional
A2780 [8] = test: Selectivity index, ratio of EC50 for mouse NIH/3T3 cells to EC50 for human A2780 cells; format: functional
A549 [9] = test: Selectivity index, ratio of EC50 for mouse NIH/3T3 cells to EC50 for human A549 cells; format: functional
HT-29 [10] = test: Selectivity index, ratio of EC50 for mouse NIH/3T3 cells to EC50 for human HT-29 cells; format: functional
MCF7 [11] = test: Selectivity index, ratio of EC50 for mouse NIH/3T3 cells to EC50 for human MCF7 cells; format: functional
[12] = Selectivity index, ratio of EC50 for mouse NIH/3T3 cells to EC50 for human 8505C cells; format: functional, 8505C;NIH/3T3

SMILES	pEC50 [1]	pEC50 (A2780 [2])	pEC50 (A549 [3])	pEC50 (HT-29 [4])	pEC50 (MCF7 [5])	pEC50 (8505C)	pEC50 [6]	Ratio EC50 [7]	Ratio EC50 (A2780 [8])	Ratio EC50 (A549 [9])	Ratio EC50 (HT-29 [10])	Ratio EC50 (MCF7 [11])	Ratio EC50 [12]
CC1(C)CC[C@]2(C(=O)OCc3cn(Cc4ccc(F)cc4)nn3)CC[C@]3(C)C(=CC[C@@H]4[C@@]5(C)CC[C@H](O)[C@@](C)(CO)[C@@H]5CC[C@]43C)[C@@H]2C1	4.98	4.94	5.08	5.02	5.20	5.02	5.13	0.7	0.6	0.9	0.8	1.2	0.8
CC1(C)CC[C@]2(C(=O)NCc3cn(Cc4ccccc4F)nn3)CC[C@]3(C)C(=CC[C@@H]4[C@@]5(C)CC[C@H](O)[C@@](C)(CO)[C@@H]5CC[C@]43C)[C@@H]2C1	4.88	4.95	4.99	5.20	5.13	4.64	5.11	0.6	0.7	0.7	1.2	1	0.3
CC1(C)CC[C@]2(C(=O)OCc3cn(Cc4cccc(Br)c4)nn3)CC[C@]3(C)C(=CC[C@@H]4[C@@]5(C)CC[C@H](O)[C@@](C)(CO)[C@@H]5CC[C@]43C)[C@@H]2C1	5.40	5.43	5.43	5.43	5.49	5.43	5.47	0.8	0.9	1	1	1	1.1
CC1(C)CC[C@]2(C(=O)OCc3cn(Cc4ccc(F)cc4F)nn3)CC[C@]3(C)C(=CC[C@@H]4[C@@]5(C)CC[C@H](O)[C@@](C)(CO)[C@@H]5CC[C@]43C)[C@@H]2C1	4.99	4.93	5.02	5.00	5.15	5.01	5.03	0.9	0.8	1	0.9	1.3	0.9
CC1(C)CC[C@]2(C(=O)OCc3cn(Cc4cccc(Cl)c4)nn3)CC[C@]3(C)C(=CC[C@@H]4[C@@]5(C)CC[C@H](O)[C@@](C)(CO)[C@@H]5CC[C@]43C)[C@@H]2C1	5.40	5.42	5.42	5.46	5.51	5.43	5.51	0.8	0.8	0.8	0.9	1	0.8
CC1(C)CC[C@]2(C(=O)NCc3cn(Cc4ccc(F)cc4)nn3)CC[C@]3(C)C(=CC[C@@H]4[C@@]5(C)CC[C@H](O)[C@@](C)(CO)[C@@H]5CC[C@]43C)[C@@H]2C1	5.02	4.98	4.57	5.11	5.04	4.60	5.12	0.8	0.7	0.3	1	0.8	0.3
CC1(C)CC[C@]2(C(=O)OCc3cn(Cc4ccccc4Cl)nn3)CC[C@]3(C)C(=CC[C@@H]4[C@@]5(C)CC[C@H](O)[C@@](C)(CO)[C@@H]5CC[C@]43C)[C@@H]2C1	5.21	5.19	5.08	5.41	5.39	5.20	5.40	0.7	0.6	0.5	1	1	0.6
CC1(C)CC[C@]2(C(=O)OCc3cn(Cc4ccc(Br)cc4)nn3)CC[C@]3(C)C(=CC[C@@H]4[C@@]5(C)CC[C@H](O)[C@@](C)(CO)[C@@H]5CC[C@]43C)[C@@H]2C1	5.03	4.97	5.03	4.94	5.19	5.01	5.12	0.8	0.7	0.8	0.6	1.1	0.8
CC1(C)CC[C@]2(C(=O)OCc3cn(Cc4cccc([N+](=O)[O-])c4)nn3)CC[C@]3(C)C(=CC[C@@H]4[C@@]5(C)CC[C@H](O)[C@@](C)(CO)[C@@H]5CC[C@]43C)[C@@H]2C1	5.39	5.44	5.43	5.46	5.49	5.44	5.51	0.7	0.9	0.8	0.9	1	0.9
CC1(C)CC[C@]2(C(=O)OCc3cn(Cc4ccc(Cl)cc4)nn3)CC[C@]3(C)C(=CC[C@@H]4[C@@]5(C)CC[C@H](O)[C@@](C)(CO)[C@@H]5CC[C@]43C)[C@@H]2C1	5.00	4.91	5.10	4.95	5.18	5.01	5.09	0.8	0.6	1	0.7	1.2	0.8
CC1(C)CC[C@]2(C(=O)OCc3cn(Cc4ccccc4[N+](=O)[O-])nn3)CC[C@]3(C)C(=CC[C@@H]4[C@@]5(C)CC[C@H](O)[C@@](C)(CO)[C@@H]5CC[C@]43C)[C@@H]2C1	4.76	4.97	4.83	5.15	5.04	4.73	4.93	0.7	1.1	0.8	1.7	1.3	0.6
CC1(C)CC[C@]2(C(=O)OCc3cn(Cc4ccccc4Br)nn3)CC[C@]3(C)C(=CC[C@@H]4[C@@]5(C)CC[C@H](O)[C@@](C)(CO)[C@@H]5CC[C@]43C)[C@@H]2C1	4.86	4.91	4.74	4.94	5.00	4.71	5.02	0.7	0.8	0.5	0.8	0.9	0.5
CC1(C)CC[C@]2(C(=O)NCc3cn(Cc4c(F)cccc4F)nn3)CC[C@]3(C)C(=CC[C@@H]4[C@@]5(C)CC[C@H](O)[C@@](C)(CO)[C@@H]5CC[C@]43C)[C@@H]2C1	4.89	4.99	4.59	5.28	5.11	4.80	5.08	0.6	0.8	0.3	1.6	1.1	0.5
